# Measurements collected from several papers.
# Protocols differ between the studies behind these lines.
# Target: Mitogen-activated protein kinase kinase kinase kinase 4 (MAP4K4, Homo sapiens, UniProt O95819)
Structure (SMILES),observed,action,method,tested at,quantity,result
Cc1nn(C)cc1-c1nc2c(N3CCN(Cc4ccc(Cl)cc4)CC3)c(Cl)cnc2[nH]1,binding,,competition with immobilised ligand,1 µM,remaining binding,88%
O=c1[nH]c2ccccc2n1C1CCN(Cc2ccc(-c3[nH]c4cc5ncnc5cc4nc3-c3ccccc3)cc2)CC1,cell-free assay,,,0.5 µM,remaining signal,99.5%
COc1ncccc1-c1cnn2ccc(N3CCN(C(=O)OC(C)C)CC3)nc12,binding,,competition with immobilised ligand,1 µM,remaining binding,83%
N#CC1(c2ccccn2)CCN(Cc2cc(C(=O)O)c(=O)n3ccccc23)CC1,cell-free assay,,competition with immobilised ligand,1 µM,remaining binding,87%
CC(C)(C)c1cc(C=C(C#N)C#N)cc(Br)c1O,enzyme activity,inhibitor,,0.5 µM,remaining activity,96.2%
Cn1cc(-c2cccc(N3CCc4c(sc5c4CC(C)(C)C5)C3=O)c2CO)cc(Nc2ccncn2)c1=O,enzyme activity,inhibitor,,1 µM,inhibition,4%
Cn1cncc1[C@](O)(COc1ccc(C#N)cc1-c1ccc(OC(F)(F)F)cc1)c1ccc(C#N)cc1,cell-free assay,,competition with immobilised ligand,1 µM,remaining binding,100%
Cn1cc(-c2cc(F)cc(N3CCn4c(cc5c4CCCC5)C3=O)c2CO)cc(Nc2ccc(N3CCN(C4COC4)CC3)cn2)c1=O,enzyme activity,inhibitor,,0.1 µM,inhibition,23%
Nc1ncc(-c2nc(N3CCOCC3)nc(N3CCOCC3)n2)c(C(F)F)n1,binding,,competition with immobilised ligand,10 µM,remaining binding,100%
